The source made the active and inactive calls. The calls are words filed in the database; no cut-off is given here.
System: not listed separately
Assay: Half life in ICR/CD-1 mouse liver S9 fraction at 2 uM by LC-MS/MS analysis
Format: ADME, subcellular
Conditions: not given
`O=C(CSc1nc2c(c(=O)n1-c1ccccc1)SCC2)Nc1ccc(-c2ccccc2)cn1` showed a half-life at 2 µM of 26 min.

System: not listed separately
Assay: Half life in mouse plasma at 2 uM
Format: ADME, cell-free
Conditions: not given
Work on `O=C(CSc1nc2c(c(=O)n1-c1ccccc1)SCC2)Nc1ccc(-c2ccccc2)cn1` yielded a half-life at 2 µM of 2 min.

System: Danio rerio
Assay: In vivo inhibition of porcupine in juveline stage of zebrafish assessed as inhibition of Wnt-mediated tail fin regeneration at 5 uM
Format: functional, organism-based
Conditions: not given
With `O=C(CSc1nc2c(c(=O)n1-c1ccccc1)SCC2)Nc1ccc(-c2ccccc2)cn1` the inhibition was “Active”.

Target: T1, Protein-serine O-palmitoleoyltransferase porcupine (Mus musculus, UniProt Q9JJJ7)
T1 sequence (Q9JJJ7 whole entry): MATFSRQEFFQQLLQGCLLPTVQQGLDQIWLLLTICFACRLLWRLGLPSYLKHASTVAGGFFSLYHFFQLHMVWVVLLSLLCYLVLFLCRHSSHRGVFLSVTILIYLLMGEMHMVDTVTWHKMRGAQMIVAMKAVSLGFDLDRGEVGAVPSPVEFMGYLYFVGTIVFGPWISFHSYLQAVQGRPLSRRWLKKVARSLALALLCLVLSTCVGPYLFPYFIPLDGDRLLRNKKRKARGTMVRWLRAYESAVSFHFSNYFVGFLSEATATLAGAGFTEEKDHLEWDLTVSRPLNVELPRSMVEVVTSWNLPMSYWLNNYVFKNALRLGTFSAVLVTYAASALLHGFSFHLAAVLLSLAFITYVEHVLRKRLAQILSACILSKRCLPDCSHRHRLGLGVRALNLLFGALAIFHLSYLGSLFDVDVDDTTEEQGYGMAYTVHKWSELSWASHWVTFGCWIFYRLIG
Assay: Inhibition of porcupine-mediated Wnt signalling in mouse L cells after 24 hrs by SuperTopflash reporter assay
Format: cell-based
Conditions: not given
`COc1ccc(-n2c(SCC(=O)Nc3nc4ccc(OC)cc4s3)nc3c(c2=O)SCC3)cc1` showed an EC50 of 120 nM. `O=C(CSc1nc2c(c(=O)n1-c1ccccc1)SCC2)Nc1ccc(-c2ccccc2)cn1` gave an EC50 of 0.5 nM. `CCn1c(SCC(=O)Nc2nc3ccccc3s2)nc2c(c1=O)SC(C)C2` (stereo not drawn) showed an EC50 of 4000 nM. Work on `O=C(CSc1nc2c(c(=O)n1-c1ccccc1)SCC2)Nc1ncc(-c2ccoc2)cn1` yielded an EC50 of 1.5 nM. `COc1ccccc1-n1c(SCC(=O)Nc2nc3ccc(C(F)(F)F)cc3s2)nc2c(c1=O)SCC2` gave an EC50 of 30 nM. For `O=C(CSc1nc2c(c(=O)n1-c1ccccc1)SCC2)Nc1ccc(-c2cncnc2)cn1`, the EC50 was 5.5 nM. Compound `O=C(CNC(=O)c1nn(-c2ccccc2)c(=O)c2ccccc12)Nc1nc2ccc([N+](=O)[O-])cc2s1` has an EC50 of 240 nM. With `COc1ccc(-n2nc(C(=O)NCC(=O)Nc3nc4ccc(C)cc4s3)c3ccccc3c2=O)cc1` the EC50 was 25 nM. Compound `O=C(CSc1nc2c(c(=O)n1-c1ccccc1)SCC2)Nc1ccc(-c2ccco2)cn1` has an EC50 of 3.5 nM. With `O=C(CSc1nc2c(c(=O)n1-c1ccccc1)SCC2)Nc1nc(-c2ccccc2)cs1` the EC50 was 350 nM. `CCOC(=O)c1ccc2nc(NC(=O)CNC(=O)c3nn(-c4ccccc4)c(=O)c4ccccc34)sc2c1` gave an EC50 greater than 25000 nM. Compound `COc1ccc(-n2nc(C(=O)NCC(=O)Nc3nc4ccc(Cl)cc4s3)c3ccccc3c2=O)cc1` has an EC50 of 15 nM. With `COc1ccc2nc(NC(=O)CSc3nc4c(c(=O)n3-c3ccccc3)SCC4)ccc2c1` the EC50 was 580 nM. Work on `COc1ccc2nc(NC(=O)CNC(=O)c3nn(-c4ccc(F)cc4)c(=O)c4ccccc34)sc2c1` yielded an EC50 of 90 nM. With `O=C(CSc1nc2c(c(=O)n1-c1ccccc1)SCC2)Nc1ccc(-c2ccsc2)cn1` the EC50 was 2 nM. `O=C(CNC(=O)c1nn(-c2ccc(F)cc2)c(=O)c2ccccc12)Nc1nc2ccc(C(F)(F)F)cc2s1` gave an EC50 of 90 nM. For `CC(=O)c1ccc(NC(=O)CSc2nc3c(c(=O)n2-c2ccccc2)SCC3)cc1`, the EC50 was greater than 1000 nM. Work on `O=C(CSc1nc2c(c(=O)n1-c1ccccc1)SCC2)Nc1ncc(-c2ccccc2)cn1` yielded an EC50 of 15 nM. `COc1ccc2nc(NC(=O)CNC(=O)c3nn(-c4ccccc4OC)c(=O)c4ccccc34)sc2c1` showed an EC50 of 90 nM. Work on `O=C(CSc1nc2c(c(=O)n1-c1ccc(F)cc1)SCC2)Nc1nc2ccc(Cl)cc2s1` yielded an EC50 of 175 nM. Compound `Cc1ccc2nc(NC(=O)CNC(=O)c3nn(-c4ccccc4)c(=O)c4ccccc34)sc2c1` has an EC50 of 35 nM. `O=C(CSc1nc2c(c(=O)n1-c1ccccc1)SCC2)Nc1ccc(-c2cccs2)cn1` gave an EC50 of 0.3 nM. Compound `O=C(CSc1nc2c(c(=O)n1-c1ccccc1)SCC2)Nc1ccc(-c2ccccc2)nc1` has an EC50 of 0.3 nM. With `O=C(CSc1nc2c(c(=O)n1-c1ccccc1)SCC2)Nc1ccc(-c2ccccn2)cc1` the EC50 was 4 nM. With `COc1ccc(-n2nc(C(=O)NCC(=O)Nc3nc4ccc(OC)cc4s3)c3ccccc3c2=O)cc1` the EC50 was 60 nM. In the case of `O=C(CNC(=O)c1nn(-c2ccccc2)c(=O)c2ccccc12)Nc1nc2ccccc2s1`, the EC50 is reported as 2600 nM. With `O=C(CNC(=O)c1nn(-c2ccc(F)cc2)c(=O)c2ccccc12)Nc1nc2ccc(Cl)cc2s1` the EC50 was 25 nM. `COc1ccccc1-n1nc(C(=O)NCC(=O)Nc2nc3ccccc3s2)c2ccccc2c1=O` gave an EC50 of 10000 nM. For `O=C(CSc1nc2c(c(=O)n1-c1ccccc1)SCC2)Nc1nc2ccc(C(F)(F)F)cc2s1`, the EC50 was 40 nM. For `O=C(CNC(=O)c1nn(-c2ccccc2)c(=O)c2ccccc12)Nc1nc2ccc(C(F)(F)F)cc2s1`, the EC50 was 110 nM. In the case of `CCOc1ccc(NC(=O)CSc2nc3c(c(=O)n2-c2ccccc2)SCC3)cc1`, the EC50 is reported as 1000 nM. Work on `COc1ccc(-n2c(SCC(=O)Nc3nc4ccc(C(F)(F)F)cc4s3)nc3c(c2=O)SCC3)cc1` yielded an EC50 of 100 nM. For `Cc1ccc2nc(NC(=O)CSc3nc4c(c(=O)n3-c3ccccc3)SCC4)sc2c1`, the EC50 was 30 nM. `O=C(CSc1nc2c(c(=O)n1-c1ccccc1)SCC2)Nc1ccccc1-c1ccccc1` showed an EC50 greater than 5000 nM. Work on `O=C(CSc1nc2c(c(=O)n1-c1ccccc1)SCC2)Nc1ncc(-c2ccco2)cn1` yielded an EC50 of 3.5 nM. Work on `O=C(CSc1nc2c(c(=O)n1-c1ccccc1)SCC2)Nc1ccc(-c2cccnc2)cn1` yielded an EC50 of 1 nM. In the case of `O=C(CSc1nc2c(c(=O)n1-c1ccccc1)SCC2)Nc1ccc(-c2ccoc2)cn1`, the EC50 is reported as 1.5 nM. Work on `O=C(CSc1nc2c(c(=O)n1-c1ccccc1)SCC2)Nc1nc2ccc(Cl)cc2s1` yielded an EC50 of 40 nM. For `Cc1ccc2nc(NC(=O)CSc3nc4c(c(=O)n3-c3ccc(F)cc3)SCC4)sc2c1`, the EC50 was 40 nM. Compound `Cc1ccc2nc(NC(=O)CSc3nc4c(c(=O)n3C)SC(C)C4)sc2c1` (stereo not drawn) has an EC50 of 15 nM. For `COc1ccccc1-n1c(SCC(=O)Nc2nc3ccc(C)cc3s2)nc2c(c1=O)SCC2`, the EC50 was 25 nM. In the case of `COc1ccc2nc(NC(=O)CNC(=O)c3nn(-c4ccccc4)c(=O)c4ccccc34)sc2c1`, the EC50 is reported as 210 nM. For `COc1ccc(-n2nc(C(=O)NCC(=O)Nc3nc4ccccc4s3)c3ccccc3c2=O)cc1`, the EC50 was 25000 nM. In the case of `CCOC(=O)c1ccc(NC(=O)CSc2nc3c(c(=O)n2-c2ccccc2)SCC3)cc1`, the EC50 is reported as 300 nM. In the case of `COc1ccc2nc(NC(=O)CSc3nc4c(c(=O)n3-c3ccccc3OC)SCC4)sc2c1`, the EC50 is reported as 50 nM. Compound `O=C(CSc1nc2c(c(=O)n1-c1ccccc1)SCC2)Nc1cccc(-c2ccccc2)c1` has an EC50 greater than 5000 nM. In the case of `O=C(CSc1nc2c(c(=O)n1-c1ccccc1)SCC2)Nc1ccc(-c2ccncc2)cc1`, the EC50 is reported as 3 nM. For `O=C(CNC(=O)c1nn(-c2ccc(F)cc2)c(=O)c2ccccc12)Nc1nc2ccccc2s1`, the EC50 was greater than 25000 nM. Compound `O=C(CSc1nc2c(c(=O)n1-c1ccccc1)SCC2)Nc1ccc(-c2cccnc2)cc1` has an EC50 of 0.45 nM. For `CN(C)c1ccc(NC(=O)CSc2nc3c(c(=O)n2-c2ccccc2)SCC3)cc1`, the EC50 was greater than 1000 nM. In the case of `COc1ccc2nc(NC(=O)CNC(=O)c3ccc(=O)n(-c4ccccc4)c3)sc2c1`, the EC50 is reported as greater than 25000 nM. `O=C(CSc1nc2c(c(=O)n1-c1ccccc1)SCC2)Nc1ncc(-c2ccccc2)s1` gave an EC50 of 55 nM. `O=C(CSc1nc2c(c(=O)n1-c1ccccc1)SCC2)Nc1ccc(N2CCCCC2)cc1` showed an EC50 of 30 nM. With `O=C(CSc1nc2c(c(=O)n1-c1ccccc1)SCC2)Nc1ccc(-c2ccccc2)cc1` the EC50 was 0.75 nM. Work on `COc1ccccc1-n1c(SCC(=O)Nc2nc3ccc(Cl)cc3s2)nc2c(c1=O)SCC2` yielded an EC50 of 50 nM. `COc1ccc2nc(NC(=O)CSc3nc4c(c(=O)n3-c3ccc(F)cc3)SCC4)sc2c1` showed an EC50 of 250 nM. Work on `Cc1ccc2nc(NC(=O)CNC(=O)c3nn(-c4ccc(F)cc4)c(=O)c4ccccc34)sc2c1` yielded an EC50 of 100 nM. Work on `COc1ccc(-n2c(SCC(=O)Nc3nc4ccc(Cl)cc4s3)nc3c(c2=O)SCC3)cc1` yielded an EC50 of 35 nM. Work on `O=C(CNC(=O)c1nn(-c2ccccc2)c(=O)c2ccccc12)Nc1nccs1` yielded an EC50 greater than 25000 nM. With `O=C(CNC(=O)c1nn(-c2ccccc2)c(=O)c2ccccc12)Nc1nc2ccc(Cl)cc2s1` the EC50 was 30 nM. For `O=C(CNC(=O)c1nn(-c2ccccc2)c(=O)c2ccccc12)Nc1nc2ccc(F)cc2s1`, the EC50 was 470 nM. With `O=C(CSc1nc2c(c(=O)n1-c1ccc(F)cc1)SCC2)Nc1nc2ccc(C(F)(F)F)cc2s1` the EC50 was 100 nM. `COc1ccc2nc(NC(=O)CSc3nc4c(c(=O)n3-c3ccccc3)SCC4)sc2c1` gave an EC50 of 40 nM.

System: not listed separately
Assay: Half life in rat plasma at 2 uM
Format: ADME, cell-free
Conditions: not given
In the case of `O=C(CSc1nc2c(c(=O)n1-c1ccccc1)SCC2)Nc1ccc(-c2ccccc2)cn1`, the half-life at 2 µM is reported as 190 min.

System: Danio rerio
Assay: In vivo inhibition of porcupine in zebrafish embryos assessed as inhibition of Wnt/beta-casein-mediated posterior axis formation at 1 to 5 uM applied in aquarium water by mCherry-based reporter gene assay
Format: functional, organism-based
Conditions: in the assay text read “beta-catenin” for “beta-casein”
Outline: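 Zebrafish embryos carrying an mCherry-based Wnt/β-catenin signaling reporter were exposed to increasing concentrations of compound in the aquarium water. Whole-animal fluorescence intensity was quantified, and posterior axis formation was scored.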
In the case of `O=C(CSc1nc2c(c(=O)n1-c1ccccc1)SCC2)Nc1ccc(-c2ccccc2)cn1`, the inhibition is reported as “Active”. With `O=C(CSc1nc2c(c(=O)n1-c1ccccc1)SCC2)Nc1ccc(-c2cncnc2)cn1` the inhibition was “inactive”. In the case of `O=C(CSc1nc2c(c(=O)n1-c1ccccc1)SCC2)Nc1ccc(-c2cccs2)cn1`, the inhibition is reported as “Active”. For `O=C(CSc1nc2c(c(=O)n1-c1ccccc1)SCC2)Nc1ccc(-c2ccoc2)cn1`, the inhibition was “inactive”.

Target: T2, Protein-serine O-palmitoleoyltransferase porcupine (Mus musculus) (UniProt Q9JJJ7)
T2 sequence (whole entry): T1 sequence (Q9JJJ7 whole entry)
Assay: Inhibition of porcupine in E11.5 mouse embryo kidney assessed as inhibition of Wnt-mediated branching morphogenesis at 10 to 50 nM measured every 24 hrs by fluorescent stereoscopic analysis relative to control
Conditions: not given
Outline: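 Kidneys from E11.5 Hoxb7Cre;RosaTomato mouse embryos were cultured at the air/media interface in media containing 1 nM to 1 μM compound, with DMSO controls. Media was replaced and fluorescent stereoscope images were taken every 24 h. The read-out was the fold increase in ureteric bud tip number from 0 to 48 h, compared by Student t test.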
For `O=C(CSc1nc2c(c(=O)n1-c1ccccc1)SCC2)Nc1ccc(-c2ccccc2)cn1`, the inhibition was “Active”.

Target: T3, Protein-serine O-palmitoleoyltransferase porcupine (Homo sapiens) (UniProt Q9H237)
T3 sequence (whole entry): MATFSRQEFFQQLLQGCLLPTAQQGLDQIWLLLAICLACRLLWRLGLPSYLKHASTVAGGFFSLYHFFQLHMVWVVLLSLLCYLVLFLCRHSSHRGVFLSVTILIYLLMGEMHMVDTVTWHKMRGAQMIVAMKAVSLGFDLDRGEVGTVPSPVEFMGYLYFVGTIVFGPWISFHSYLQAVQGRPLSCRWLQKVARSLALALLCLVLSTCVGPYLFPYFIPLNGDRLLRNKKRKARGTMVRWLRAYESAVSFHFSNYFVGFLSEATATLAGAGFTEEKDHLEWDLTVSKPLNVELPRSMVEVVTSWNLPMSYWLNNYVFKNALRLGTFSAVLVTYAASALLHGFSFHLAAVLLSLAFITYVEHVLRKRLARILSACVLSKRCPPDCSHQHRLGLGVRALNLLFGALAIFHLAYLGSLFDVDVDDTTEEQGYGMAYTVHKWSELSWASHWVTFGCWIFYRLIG
Assay: Inhibition of porcupine-mediated phosphorylation of dishevelled 2 in HEK293 cells at 2.5 uM
Format: cell-based
Conditions: not given
In the case of `O=C(CSc1nc2c(c(=O)n1-c1ccccc1)SCC2)Nc1ccc(-c2ccccc2)cn1`, the inhibition is reported as “Active”.
